Laboratory results from ChEMBL document CHEMBL4425169 (ACS Med Chem Lett, 2016).
The source made the active and inactive calls. The rule behind the calls is not given here.

Columns and labels:
[1] = Volume of distribution at steady state in rhesus monkey at 1 mg/kg, iv or 2 mg/kg, po; format: ADME, organism-based, Macaca mulatta; conditions: in vivo, read-out: Vdss
Rattus norvegicus [2] = test: Diuretic activity in Sprague-Dawley rat at 0.3 mg/kg via oral gavage administered 30 mins prior to void induction by loading saline measured upto 4 hrs relative to vehicle treated control; format: functional
How it was run: (§1)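 Acute rat diuresis model in male-unspecified Sprague-Dawley rats, single oral dose, urine collected over 4 h. Urine volume, sodium excretion and potassium excretion expressed as fold increase over vehicle-treated controls; n = 5 per group; significance tested against vehicle.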

[3] = Drug metabolism in human hepatocytes assessed as oxidation at 1 uM measured at 120 mins; format: ADME, cell-based, Hepatocyte; conditions: read-out: Drug metabolism
[4] = molecular target: Sodium-dependent serotonin transporter (Homo sapiens, UniProt P31645); test: Inhibition of [3H]-serotonin uptake at human SERT transfected in HEK293 cells; format: cell-based
Chain of Sodium-dependent serotonin transporter (P31645 whole entry): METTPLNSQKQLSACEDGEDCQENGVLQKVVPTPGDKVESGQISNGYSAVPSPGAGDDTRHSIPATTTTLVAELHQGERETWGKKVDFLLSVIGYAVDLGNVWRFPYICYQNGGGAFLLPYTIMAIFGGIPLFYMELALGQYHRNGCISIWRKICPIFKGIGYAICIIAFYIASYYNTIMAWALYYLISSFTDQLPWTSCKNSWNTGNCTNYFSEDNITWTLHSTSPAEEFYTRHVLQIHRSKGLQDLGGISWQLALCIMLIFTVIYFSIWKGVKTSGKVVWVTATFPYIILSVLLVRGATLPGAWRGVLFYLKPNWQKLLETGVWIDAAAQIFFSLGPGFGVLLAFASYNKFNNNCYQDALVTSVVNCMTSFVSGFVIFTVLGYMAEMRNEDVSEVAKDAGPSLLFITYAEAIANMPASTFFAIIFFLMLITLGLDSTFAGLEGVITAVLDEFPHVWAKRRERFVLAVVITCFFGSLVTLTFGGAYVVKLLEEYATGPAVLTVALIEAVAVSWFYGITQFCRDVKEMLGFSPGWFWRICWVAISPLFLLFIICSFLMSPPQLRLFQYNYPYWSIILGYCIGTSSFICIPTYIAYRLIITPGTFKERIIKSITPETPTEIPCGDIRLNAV

[5] = Clearance in rhesus monkey at 1 mg/kg, iv or 2 mg/kg, po; format: ADME, organism-based, Macaca mulatta; conditions: in vivo
[6] = Drug metabolism in bile duct cannulated rat assessed as CYP3A4-mediated oxidative metabolite formation; format: ADME
Rattus norvegicus [7] = test: Diuretic activity in Sprague-Dawley rat at 3 mg/kg via oral gavage administered 30 mins prior to void induction by loading saline measured upto 4 hrs relative to vehicle treated control; format: functional
How it was run: (§2)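 Acute 4 h study in Sprague-Dawley rats after oral dosing, n = 5 per group. Urine volume and sodium and potassium excretion were expressed as fold increase over vehicle-treated animals. Significance was tested versus vehicle (p < 0.05 or p < 0.01).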

[8] = Cardiotoxicity in vagotomized cardiovascular dog model assessed as effect on QRS complex at plasma concentration <= 11.6 uM at 1 to 7 mg/kg, iv administered during three sequential 30 min periods; format: toxicity, organism-based, Canis lupus familiaris; conditions: in vivo, 0.5 h
How it was run: (§3)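 Anesthetized, vagotomized dogs received IV infusions over sequential periods at 1, 2 and 7 mg/kg (10 mg/kg cumulative). Heart rate, mean arterial pressure and ECG intervals (PR, QRS, QT/QTc) were recorded predose and during each infusion period. Plasma concentrations were measured.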

Rattus norvegicus [9] = test: Antihypertensive activity in spontaneously hypertensive rat assessed as reduction in systolic blood pressure at 1 mg/kg via oral gavage qd administered for 4 days measured on day 4 by telemetry (reference value: 2.5 +/- 2.2 mmHg); format: functional
Rattus norvegicus [10] = test: Kaliuretic activity in Sprague-Dawley rat at 3 mg/kg via oral gavage administered 30 mins prior to void induction by loading saline measured upto 4 hrs relative to vehicle treated control; format: functional; how it was run: as §1
[11] = molecular target: Voltage-gated inwardly rectifying potassium channel KCNH2 (Homo sapiens, UniProt Q12809); test: Inhibition of human ERG after 6 mins by electrophysiological assay
Chain of Voltage-gated inwardly rectifying potassium channel KCNH2 (Q12809 whole entry): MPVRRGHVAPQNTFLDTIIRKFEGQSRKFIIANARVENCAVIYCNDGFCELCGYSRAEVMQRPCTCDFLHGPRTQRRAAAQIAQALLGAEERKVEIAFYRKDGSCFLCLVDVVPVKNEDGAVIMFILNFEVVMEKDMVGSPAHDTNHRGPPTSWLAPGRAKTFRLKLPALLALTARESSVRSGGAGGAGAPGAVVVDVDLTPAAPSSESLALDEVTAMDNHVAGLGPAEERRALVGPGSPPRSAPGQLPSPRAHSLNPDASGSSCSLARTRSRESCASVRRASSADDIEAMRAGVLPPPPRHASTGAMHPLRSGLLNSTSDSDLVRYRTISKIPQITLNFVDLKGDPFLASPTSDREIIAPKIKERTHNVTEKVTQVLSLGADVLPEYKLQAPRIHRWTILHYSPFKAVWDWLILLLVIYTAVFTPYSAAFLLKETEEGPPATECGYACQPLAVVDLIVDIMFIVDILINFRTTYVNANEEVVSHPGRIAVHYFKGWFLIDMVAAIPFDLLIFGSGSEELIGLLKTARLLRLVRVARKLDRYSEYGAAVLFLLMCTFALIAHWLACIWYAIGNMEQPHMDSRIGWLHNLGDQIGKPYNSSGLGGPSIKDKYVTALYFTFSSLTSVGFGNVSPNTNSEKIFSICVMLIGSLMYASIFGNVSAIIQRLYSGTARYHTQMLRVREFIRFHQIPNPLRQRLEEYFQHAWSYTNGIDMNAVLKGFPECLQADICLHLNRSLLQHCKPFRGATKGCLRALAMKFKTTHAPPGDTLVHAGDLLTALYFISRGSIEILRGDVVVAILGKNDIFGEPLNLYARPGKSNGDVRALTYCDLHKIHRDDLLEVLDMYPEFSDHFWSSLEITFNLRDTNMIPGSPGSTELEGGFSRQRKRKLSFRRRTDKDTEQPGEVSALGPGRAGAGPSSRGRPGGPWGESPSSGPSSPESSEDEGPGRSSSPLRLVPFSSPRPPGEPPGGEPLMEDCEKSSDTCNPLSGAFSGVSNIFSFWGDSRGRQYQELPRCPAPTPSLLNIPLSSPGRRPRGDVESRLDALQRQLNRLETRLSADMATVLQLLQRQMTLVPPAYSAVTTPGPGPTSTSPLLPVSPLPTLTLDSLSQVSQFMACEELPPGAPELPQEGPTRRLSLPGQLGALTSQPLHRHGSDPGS

[12] = Cardiotoxicity in vagotomized cardiovascular dog model assessed as effect on PR interval at plasma concentration <= 11.6 uM at 1 to 7 mg/kg, iv administered during three sequential 30 min periods; format: toxicity, organism-based, Canis lupus familiaris; conditions: in vivo, 0.5 h; how it was run: as §3
[13] = Drug metabolism in rat hepatocytes assessed as oxidation at 1 uM measured at 120 mins; format: ADME, cell-based, Hepatocyte; conditions: 2 h
[14] = molecular target: T1, ATP-sensitive inward rectifier potassium channel 10 (Homo sapiens) (UniProt P78508); test: Inhibition of Kir4.1 (unknown origin) upto 30 uM
T1 sequence (whole entry): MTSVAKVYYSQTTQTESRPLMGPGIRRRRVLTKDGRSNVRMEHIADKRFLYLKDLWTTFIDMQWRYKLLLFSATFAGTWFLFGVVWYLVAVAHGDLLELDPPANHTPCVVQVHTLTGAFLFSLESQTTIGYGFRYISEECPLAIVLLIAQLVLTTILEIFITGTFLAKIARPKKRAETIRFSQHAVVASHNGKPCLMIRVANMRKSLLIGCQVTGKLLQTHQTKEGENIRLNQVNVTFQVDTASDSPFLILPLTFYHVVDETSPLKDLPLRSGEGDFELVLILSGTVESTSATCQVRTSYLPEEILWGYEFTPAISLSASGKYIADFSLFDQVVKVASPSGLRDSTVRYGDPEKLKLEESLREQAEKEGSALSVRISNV

[15] = Cardiotoxicity in vagotomized cardiovascular dog model assessed as effect on QT/QTc interval at plasma concentration <= 11.6 uM at 1 to 7 mg/kg, iv administered during three sequential 30 min periods; format: toxicity, organism-based, Canis lupus familiaris; conditions: in vivo, 0.5 h; how it was run: as §3
[16] = Drug metabolism in bile duct cannulated rat assessed as glucuronidation; format: ADME
Rattus norvegicus [17] = test: Natriuretic activity in Sprague-Dawley rat at 3 mg/kg via oral gavage administered 30 mins prior to void induction by loading saline measured upto 4 hrs relative to vehicle treated control; format: functional
How it was run: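 Acute 4 h diuresis/natriuresis study in SD rats given a single oral dose, n = 5 per group. Urinary sodium output is expressed as fold increase over vehicle-treated animals, with significance tested against vehicle.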

[18] = Dose normalized AUC in rat at 2 mg/kg, po; format: ADME, organism-based; conditions: in vivo
How it was run: (§4)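 Rats dosed once at 1 mg/kg IV and, separately, 2 mg/kg PO, with n = 3. Derived parameters were plasma clearance, Vdss, dose-normalized oral AUC (μM·h·kg/mg), half-life, and oral bioavailability (F%).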

[19] = Drug metabolism in human hepatocytes assessed as glucuronidation at 1 uM measured at 120 mins; format: ADME, cell-based, Hepatocyte; conditions: read-out: Drug metabolism
Rattus norvegicus [20] = test: Antihypertensive activity in spontaneously hypertensive rat assessed as reduction in systolic blood pressure at 3 mg/kg via oral gavage qd administered for 4 days measured on day 4 by telemetry (reference value: 2.5 +/- 2.2 mmHg); format: functional
[21] = Cardiotoxicity in vagotomized cardiovascular dog model assessed as effect on mean arterial pressure at plasma concentration <= 11.6 uM at 1 to 7 mg/kg, iv administered during three sequential 30 min periods; format: toxicity, organism-based, Canis lupus familiaris; conditions: in vivo, 0.5 h; how it was run: as §3
[22] = Drug metabolism in rat hepatocytes assessed as lactone hydrolysis at 1 uM measured at 120 mins; format: ADME, cell-based, Hepatocyte; conditions: read-out: Drug metabolism
[23] = Oral bioavailability in dog at 2 mg/kg; format: ADME, organism-based, Canis lupus familiaris; conditions: in vivo
[24] = Dose normalized AUC in dog at 2 mg/kg, po; format: ADME, organism-based, Canis lupus familiaris; conditions: in vivo
Rattus norvegicus [25] = test: Natriuretic activity in Sprague-Dawley rat at 0.3 mg/kg via oral gavage administered 30 mins prior to void induction by loading saline measured upto 4 hrs relative to vehicle treated control; format: functional; how it was run: as §1
[26] = Clearance in rat at 1 mg/kg, iv or 2 mg/kg, po; format: ADME, organism-based; conditions: in vivo; how it was run: as §4
Rattus norvegicus [27] = test: Antihypertensive activity in spontaneously hypertensive rat assessed as reduction in systolic blood pressure administered via oral gavage once daily for 4 days measured on day 4 by telemetry; format: functional, organism-based
[28] = molecular target: Somatostatin receptor type 1 (Homo sapiens, UniProt P30872); test: Inhibition of somatostatin receptor subtype 1 (unknown origin)
Chain of Somatostatin receptor type 1 (P30872 whole entry): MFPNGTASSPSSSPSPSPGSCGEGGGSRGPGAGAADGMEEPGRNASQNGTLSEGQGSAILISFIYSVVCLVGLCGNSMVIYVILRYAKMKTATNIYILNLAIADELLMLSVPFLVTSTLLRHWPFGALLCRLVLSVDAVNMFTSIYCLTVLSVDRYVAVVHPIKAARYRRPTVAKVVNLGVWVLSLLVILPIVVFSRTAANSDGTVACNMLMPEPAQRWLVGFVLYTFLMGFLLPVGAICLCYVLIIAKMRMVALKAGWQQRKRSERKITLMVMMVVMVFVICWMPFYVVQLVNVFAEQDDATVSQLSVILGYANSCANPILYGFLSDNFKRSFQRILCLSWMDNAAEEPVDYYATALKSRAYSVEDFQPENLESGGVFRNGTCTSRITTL

[29] = Oral bioavailability in rat at 2 mg/kg; format: ADME, organism-based; conditions: in vivo; how it was run: as §4
[30] = Half life in dog at 1 mg/kg, iv or 2 mg/kg, po; format: ADME, organism-based, Canis lupus familiaris; conditions: in vivo
Rattus norvegicus [31] = test: Diuretic activity in Sprague-Dawley rat at 10 mg/kg via oral gavage administered 30 mins prior to void induction by loading saline measured upto 4 hrs relative to vehicle treated control; format: functional; how it was run: as §2

Compound: Cc1c([C@@H](O)CN2CCN(C[C@H](O)c3ccc4c(c3C)COC4=O)CC2)ccc2c1COC2=O [MK-7145]
- Vd [1]: 6.7 L/kg
- fold change (FC) (Rattus norvegicus [2]): 6.4
- metabolised at 2 h, 1 µM [3]: 15 to 37%
- IC50 [4]: 2400 nM
- clearance [5]: 29 mL/min/kg
- Drug metabolism [6]: Metabolite_Detected
- fold change (FC) (Rattus norvegicus [7]): 9
- Activity [8]: Non-Toxic
- Activity (Rattus norvegicus [9]): 9.4 mmHg
- fold change (FC) (Rattus norvegicus [10]): 1.4
- IC50 [11]: 22 µM
- Activity [12]: Non-Toxic
- Drug metabolism [13]: 15 to 37%
- inhibition [14]: inactive
- Activity [15]: Non-Toxic
- Drug metabolism [16]: Metabolite_Detected
- fold change (FC) (Rattus norvegicus [17]): 8
- AUC/dose [18]: 0.14 µM·kg·h/mg
- metabolised at 2 h, 1 µM [19]: < 1%
- Activity (Rattus norvegicus [20]): 12.4 mmHg
- Activity [21]: Non-Toxic
- metabolised at 2 h, 1 µM [22]: < 1%
- bioavailability [23]: 51%
- AUC/dose [24]: 0.32 µM·kg·h/mg
- fold change (FC) (Rattus norvegicus [25]): 6.2
- clearance [26]: 56 mL/min/kg
- Activity (Rattus norvegicus [27]): Dose-dependent effect
- IC50 [28]: 2630 nM
- bioavailability [29]: 21%
- half-life [30]: 102 min
- fold change (FC) (Rattus norvegicus [31]): 9.4
